Source: ChEMBL document CHEMBL1138466, “Isaindigotone derivatives: a new class of highly selective ligands for telomeric G-quadruplex DNA” (J Med Chem, 2009)
Calls of active or inactive are those of the source. No cut-off for these calls is given here.

How the values were obtained:
Nucleic Acid [1] = assay: Binding affinity to F10T hairpin duplex DNA assessed as change in melting temperature at 1 uM by FRET assay; type: nucleic-acid assay
Method in brief: (§1)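 FRET melting of dual-labelled probes (FAM/TAMRA): G-quadruplex F21T or hairpin duplex F10T, 0.2 µM, in 10 mM Tris-HCl pH 7.2 with 60 mM KCl, ligand 1 µM. Emission read at 530 nm (excitation 470 nm) every 1 °C from 37 to 99 °C, with a 30 s hold before each reading. ΔTm is taken relative to the annealed probe without ligand.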

Nucleic Acid [2] = assay: Binding affinity to F21T human telomeric DNA assessed as change in melting temperature at 1 uM by FRET assay; type: nucleic-acid assay; method in brief: as §1
[3] = Inhibition of human telomerase in human MCF7 cell free extract by TRAP-LIG assay
Method in brief: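 TRAP-LIG: MCF-7 protein extract (500 ng) extends TS primer in TRAP buffer (pH 8.3, 68 mM KCl) with 125 µM dNTPs and ligand, 20 min at 30 °C. Product purified to remove ligand, then PCR-amplified with ACX primer for 35 cycles. Products resolved on 16% PAGE with silver staining; IC50 computed from band optical density.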

Nucleic Acid [4] = assay: Binding affinity to oligonucleotide HTG21 by florescence titration assay in presence of K+ solution; type: nucleic-acid assay
Method in brief: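 Fluorescence titration at 25 °C in 10 mM Tris-HCl pH 7.2 with 100 mM KCl. HTG21 DNA added to ligand up to 0–2 µM final, with at least 10 min equilibration after each addition. Excitation at 343 or 353 nm depending on ligand. Binding constant Kb derived from the titration.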

CA46 [5] = assay: Induction of telomere shortening in human CA46 cells assessed as telomere length at 1.8 uM by telomeric restriction fragment assay; type: functional
Method in brief: (§2)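 TRF length: HL60 or CA46 cells treated for 16 days with 0.9 or 1.8 µM ligand or 0.1% DMSO. Genomic DNA digested with HinfI/RsaI, run on 0.8% agarose, transferred to nylon membrane and baked at 120 °C for 20 min. Telomeric smears detected by Southern analysis.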

CA46 [6] = assay: Cytotoxicity against human CA46 cells assessed as decrease in population doubling at 0.9 uM after 12 days; type: functional, cell-based
HL-60 [7] = assay: Cytotoxicity against human HL60 cells assessed as decrease in population doubling at 0.9 uM after 12 days; type: functional, cell-based
HL-60 [8] = assay: Induction of telomere shortening in human HL60 cells assessed as telomere length at 1.8 uM by telomeric restriction fragment assay; type: functional; method in brief: as §2
HL-60 [9] = assay: Cytotoxicity against human HL60 cells at 4.5 uM after 8 days; type: functional, cell-based
HL-60 [10] = assay: Induction of telomere shortening in human HL60 cells assessed as telomere length at 0.9 uM by telomeric restriction fragment assay; type: functional, cell-based; method in brief: as §2
CA46 [11] = assay: Cytotoxicity against human CA46 cells after 2 days by MTT assay; type: functional, cell-based; settings: CA46, 48 h
Method in brief: (§3)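 MTT viability: HL60 or CA46 cells seeded at 1.0 × 10³ per well and exposed to a ligand concentration series for 48 h at 37 °C, 5% CO₂. MTT added for 4 h, then DMSO; absorbance read at 570 nm. Each dose tested in triplicate; IC50 taken from mean OD versus concentration curves.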

HL-60 [12] = assay: Cytotoxicity against human HL60 cells assessed as decrease in population doubling at 1.8 uM after 12 days; type: functional, cell-based
HL-60 [13] = assay: Induction of senescence in human HL60 cells assessed as beta galactosidase activity at 0.9 uM for 16 days; type: functional, cell-based
Method in brief: (§4)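 SA-β-Gal staining: HL60 or CA46 cells treated continuously with 0.9 µM ligand or 0.1% DMSO for 16 days. Fixed in 2% formaldehyde/0.2% glutaraldehyde for 15 min, stained overnight at 37 °C with 1 mg/mL X-gal, then examined by light microscopy (×400). Repeated twice.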

Nucleic Acid [14] = assay: Binding affinity to HTG21 DNA assessed as induction of guanine-rich DNA to G-quadruplex structure formation; type: nucleic-acid assay
Method in brief: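 CD titration: HTG21 5 µM in 10 mM Tris-HCl pH 7.2, without or with 100 mM KCl. Annealed at 90 °C for 5 min, cooled slowly, held at 4 °C overnight. Ligand added at 0–5 mol equiv at 25 °C with at least 13 min equilibration per addition. Spectra recorded 230–450 nm in a 4 mm quartz cuvette.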

HL-60 [15] = assay: Cytotoxicity against human HL60 cells at 4.5 uM after 12 days; type: functional, cell-based
CA46 [16] = assay: Induction of senescence in human CA46 cells assessed as beta galactosidase activity at 0.9 uM for 16 days; type: functional, cell-based; method in brief: as §4
HL-60 [17] = assay: Cytotoxicity against human HL60 cells after 2 days by MTT assay; type: functional, cell-based; settings: HL-60, 48 h; method in brief: as §3

| Compound | ΔTm (Nucleic Acid [1]) [°C] | ΔTm (Nucleic Acid [2]) [°C] | IC50 [3] [µM] | Kb (Nucleic Acid [4]) | Activity (Nucleic Acid [14]) | Activity (CA46 [5]) [kilobase] | Activity (CA46 [6]) | Activity (HL-60 [7]) | Activity (HL-60 [8]) [kilobase] | Activity (HL-60 [9]) | Activity (HL-60 [10]) | IC50 (CA46 [11]) [µM] | Activity (HL-60 [12]) | Activity (HL-60 [13]) | Activity (HL-60 [15]) | Activity (CA46 [16]) | IC50 (HL-60 [17]) [µM] |
| --- | --- | --- | --- | --- | --- | --- | --- | --- | --- | --- | --- | --- | --- | --- | --- | --- | --- |
| CN(C)CCCNc1c2ccccc2nc2c1[nH]c1ccccc12 | 5.7 | 10.4 | – | – | – | – | – | – | – | – | – | – | – | – | – | – | – |
| O=C(CCN1CCCCC1)Nc1ccc(/C=C2\CCn3c2nc2ccc(NC(=O)CCN4CCCCC4)cc2c3=O)cc1 | 0.1 | 17.6 | 15.2 | 8.1 10^6 M-1 | – | – | – | – | – | – | – | – | – | – | – | – | – |
| O=C(CCN1CCCCC1)Nc1ccc(/C=C2\CCn3c2nc2cc(NC(=O)CCN4CCCCC4)ccc2c3=O)cc1 | 0 | 22 | 9.3 | 9.8 10^6 M-1 | – | – | – | – | – | – | – | – | – | – | – | – | – |

Further molecules by falling IC50 [3], results first:

| ΔTm (Nucleic Acid [1]) [°C] | ΔTm (Nucleic Acid [2]) [°C] | IC50 [3] [µM] | Kb (Nucleic Acid [4]) | Activity (Nucleic Acid [14]) | Compound | Activity (CA46 [5]) [kilobase] | Activity (CA46 [6]) | Activity (HL-60 [7]) | Activity (HL-60 [8]) [kilobase] | Activity (HL-60 [9]) | Activity (HL-60 [10]) | IC50 (CA46 [11]) [µM] | Activity (HL-60 [12]) | Activity (HL-60 [13]) | Activity (HL-60 [15]) | Activity (CA46 [16]) | IC50 (HL-60 [17]) [µM] |
| --- | --- | --- | --- | --- | --- | --- | --- | --- | --- | --- | --- | --- | --- | --- | --- | --- | --- |
| 0.4 | 17.6 | 9 | 7.2 10^6 M-1 | – | O=C(CCN1CCCC1)Nc1ccc(/C=C2\CCn3c2nc2ccc(NC(=O)CCN4CCCC4)cc2c3=O)cc1 | – | – | – | – | – | – | – | – | – | – | – | – |
| 0.1 | 21.9 | 7.8 | 10.1 10^6 M-1 | Active | O=C(CCN1CCCC1)Nc1ccc(/C=C2\CCn3c2nc2cc(NC(=O)CCN4CCCC4)ccc2c3=O)cc1 | 2.3 | Active | Active | 1.1 | Active | Active | 29 | Active | Active | Active | Active | 33 |
